In ChEMBL document CHEMBL1157882, “Novel 2-[(benzylamino)methyl]pyrrolidine-3,4-diol derivatives as alpha-mannosidase inhibitors and with antitumor activities against hematological and solid malignancies” (Bioorg Med Chem, 2010):
The source made the active and inactive calls. The rule behind the calls is not given here.

Legend:
Jurkat [1] = test: Cytotoxicity in human Jurkat cells overexpressing Bcl2 assessed as cell death at 2 uM after 72 hrs by propidium iodide-staining based flow cytometry; assay type: functional
Method in brief: (§1)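 Jurkat T cells stably overexpressing Bcl-2, plus vector controls, in RPMI-1640 with 10% FBS. Seeded at 4×10⁴ per well and treated for 72 h with 40 µM etoposide, 2 µM doxorubicin or 50 µM compound. Dead cells counted by propidium iodide staining and flow cytometry; means of triplicates with SD.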

Aspergillus niger = test: Inhibition of beta-xylosidase from Aspergillus niger at pH 5; parameters: concentration or dose not given beside the values; settings: concentration not given here
[2] = target: T1, Tissue alpha-L-fucosidase (Bos taurus) (UniProt Q2KIM0); test: Inhibition of alpha-L-fucosidase from bovine kidney at 1 mM at pH 6
T1 sequence (whole entry): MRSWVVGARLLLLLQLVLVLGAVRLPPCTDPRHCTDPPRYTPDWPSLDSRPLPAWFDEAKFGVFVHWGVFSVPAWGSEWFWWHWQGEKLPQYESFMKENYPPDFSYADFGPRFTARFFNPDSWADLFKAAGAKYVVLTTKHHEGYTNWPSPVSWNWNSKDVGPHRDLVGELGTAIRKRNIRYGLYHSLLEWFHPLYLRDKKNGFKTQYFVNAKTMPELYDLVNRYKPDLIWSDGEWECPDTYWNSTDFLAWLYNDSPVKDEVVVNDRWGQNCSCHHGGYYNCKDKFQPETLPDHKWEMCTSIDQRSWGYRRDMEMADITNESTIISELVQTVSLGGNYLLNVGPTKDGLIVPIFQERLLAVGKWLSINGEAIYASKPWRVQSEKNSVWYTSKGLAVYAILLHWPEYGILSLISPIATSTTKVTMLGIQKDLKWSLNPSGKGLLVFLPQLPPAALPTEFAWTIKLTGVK
Method in brief: (§2)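 Glycosidase panel of commercial enzymes assayed at each enzyme's optimal pH with compound at 1 mM; percentage inhibition of enzyme activity calculated.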

BT-474 = test: Cytotoxicity against human BT474 cells after 72 hrs by colorimetric assay; assay type: functional, cell-based
Method in brief: (§3)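 Cells grown in McCoy's medium (adherent lines) or RPMI-1640 (U266), each with 10% FBS, L-glutamine and antibiotics, at 37 °C in 5% CO₂. Compound dissolved as a 100 mM DMSO stock, final DMSO ≤0.4%. Cells were exposed for 72 h across a 10^-2 to 400 µM range. Viability was read by CellTiter 96 Aqueous (2–4 h incubation, absorbance 490 nm). Triplicate wells; IC50 from curve fitting.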

MDA-MB-231 = test: Cytotoxicity against human MDA-MB-231 cells after 72 hrs by colorimetric assay; assay type: functional, cell-based; method in brief: as §3
Prunus dulcis = test: Inhibition of beta-glucosidase from almond at 1 mM at pH 5; method in brief: as §2
Helix pomatia = test: Inhibition of beta-mannosidase from snail at pH 4; parameters: concentration or dose not given beside the values; settings: concentration not given here
Canavalia ensiformis [3] = test: Inhibition of alpha-mannosidase from jack bean at 1 mM at pH 5; method in brief: as §2
[4] = target: Beta-galactosidase (Escherichia coli) (UniProt Q8VNN2); test: Inhibition of beta-galactosidase from Escherichia coli at 1 mM at pH 7; method in brief: as §2
Sequence of Beta-galactosidase (Escherichia coli) (Q8VNN2 whole entry, looked up): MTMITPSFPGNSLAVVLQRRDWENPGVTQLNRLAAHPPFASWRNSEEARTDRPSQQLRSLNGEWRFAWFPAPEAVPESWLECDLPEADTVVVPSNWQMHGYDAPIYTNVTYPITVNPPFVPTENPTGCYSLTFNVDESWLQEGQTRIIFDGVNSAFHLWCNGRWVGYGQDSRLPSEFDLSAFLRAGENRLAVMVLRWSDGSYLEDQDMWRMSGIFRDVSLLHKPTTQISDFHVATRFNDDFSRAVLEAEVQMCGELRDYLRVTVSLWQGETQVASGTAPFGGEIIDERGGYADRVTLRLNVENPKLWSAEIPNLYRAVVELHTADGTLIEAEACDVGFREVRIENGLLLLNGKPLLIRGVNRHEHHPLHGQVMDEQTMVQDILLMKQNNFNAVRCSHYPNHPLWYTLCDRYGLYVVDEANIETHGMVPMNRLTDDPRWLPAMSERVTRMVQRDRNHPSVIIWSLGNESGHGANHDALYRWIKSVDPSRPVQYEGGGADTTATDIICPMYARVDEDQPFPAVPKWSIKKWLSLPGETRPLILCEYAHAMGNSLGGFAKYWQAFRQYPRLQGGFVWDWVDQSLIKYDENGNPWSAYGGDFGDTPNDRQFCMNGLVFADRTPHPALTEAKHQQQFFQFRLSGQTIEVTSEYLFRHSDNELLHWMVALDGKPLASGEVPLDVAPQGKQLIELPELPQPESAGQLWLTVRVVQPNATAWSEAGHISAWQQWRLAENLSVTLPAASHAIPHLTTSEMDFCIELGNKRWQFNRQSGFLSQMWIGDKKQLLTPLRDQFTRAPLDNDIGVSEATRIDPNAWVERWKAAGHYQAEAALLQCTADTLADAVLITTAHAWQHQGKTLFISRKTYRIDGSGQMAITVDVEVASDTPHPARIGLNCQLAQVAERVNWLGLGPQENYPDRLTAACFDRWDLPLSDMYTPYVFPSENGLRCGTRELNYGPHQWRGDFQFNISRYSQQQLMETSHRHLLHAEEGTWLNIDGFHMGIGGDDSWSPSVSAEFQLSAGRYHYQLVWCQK

[5] = target: Alpha-galactosidase (Coffea arabica) (UniProt Q42656); test: Inhibition of alpha-galactosidase from coffee beans at 1 mM at pH 6; method in brief: as §2
Sequence of Alpha-galactosidase (Coffea arabica) (Q42656 16-378 limits assumed): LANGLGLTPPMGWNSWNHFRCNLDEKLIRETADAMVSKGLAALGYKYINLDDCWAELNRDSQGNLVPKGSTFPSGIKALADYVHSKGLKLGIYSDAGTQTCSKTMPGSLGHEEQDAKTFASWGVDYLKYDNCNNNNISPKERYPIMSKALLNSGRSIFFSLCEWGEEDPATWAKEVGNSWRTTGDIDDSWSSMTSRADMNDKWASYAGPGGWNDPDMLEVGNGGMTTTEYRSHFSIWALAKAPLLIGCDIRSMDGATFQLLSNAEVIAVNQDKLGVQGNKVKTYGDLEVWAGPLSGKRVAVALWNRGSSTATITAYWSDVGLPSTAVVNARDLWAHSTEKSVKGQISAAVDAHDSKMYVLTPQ

Bos taurus = organism: Bos taurus; test: Inhibition of beta-N-acetylglucosaminidase from bovine kidney at pH 4; parameters: concentration or dose not given beside the values; settings: concentration not given here
A549 = test: Cytotoxicity against human A549 cells after 72 hrs by colorimetric assay; assay type: functional, cell-based; method in brief: as §3
[6] = target: Glucoamylase (Aspergillus niger) (UniProt P69328); test: Inhibition of amyloglucosidase from Aspergillus niger at 1 mM at pH 5; method in brief: as §2
Sequence of Glucoamylase (Aspergillus niger) (P69328 whole entry): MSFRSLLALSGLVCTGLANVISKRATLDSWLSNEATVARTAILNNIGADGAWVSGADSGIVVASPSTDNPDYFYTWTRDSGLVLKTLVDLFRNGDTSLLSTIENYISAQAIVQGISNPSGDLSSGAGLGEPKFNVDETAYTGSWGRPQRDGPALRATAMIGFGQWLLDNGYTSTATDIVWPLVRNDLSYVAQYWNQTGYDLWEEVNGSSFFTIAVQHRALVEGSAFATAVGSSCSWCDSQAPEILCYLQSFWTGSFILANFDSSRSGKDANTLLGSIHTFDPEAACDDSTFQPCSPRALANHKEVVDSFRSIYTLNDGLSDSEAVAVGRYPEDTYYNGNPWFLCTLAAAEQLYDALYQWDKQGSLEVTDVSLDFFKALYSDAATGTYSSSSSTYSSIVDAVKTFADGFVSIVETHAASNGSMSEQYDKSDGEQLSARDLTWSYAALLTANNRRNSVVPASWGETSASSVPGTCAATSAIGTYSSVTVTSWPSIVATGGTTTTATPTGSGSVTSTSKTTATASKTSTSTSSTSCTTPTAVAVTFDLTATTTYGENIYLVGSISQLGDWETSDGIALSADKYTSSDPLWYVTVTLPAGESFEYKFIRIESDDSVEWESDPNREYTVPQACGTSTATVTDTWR

SK-BR-3 = test: Cytotoxicity against human SKBR3 cells after 72 hrs by colorimetric assay; assay type: functional, cell-based; method in brief: as §3
Saccharomyces cerevisiae = test: Inhibition of alpha-glucosidase from yeast at 1 mM at pH 7; method in brief: as §2
[7] = target: T2, Beta-galactosidase (Aspergillus oryzae) (UniProt Q2U7N3); test: Inhibition of beta-galactosidase from Aspergillus oryzae at 1 mM at pH 4; method in brief: as §2
T2 sequence (whole entry): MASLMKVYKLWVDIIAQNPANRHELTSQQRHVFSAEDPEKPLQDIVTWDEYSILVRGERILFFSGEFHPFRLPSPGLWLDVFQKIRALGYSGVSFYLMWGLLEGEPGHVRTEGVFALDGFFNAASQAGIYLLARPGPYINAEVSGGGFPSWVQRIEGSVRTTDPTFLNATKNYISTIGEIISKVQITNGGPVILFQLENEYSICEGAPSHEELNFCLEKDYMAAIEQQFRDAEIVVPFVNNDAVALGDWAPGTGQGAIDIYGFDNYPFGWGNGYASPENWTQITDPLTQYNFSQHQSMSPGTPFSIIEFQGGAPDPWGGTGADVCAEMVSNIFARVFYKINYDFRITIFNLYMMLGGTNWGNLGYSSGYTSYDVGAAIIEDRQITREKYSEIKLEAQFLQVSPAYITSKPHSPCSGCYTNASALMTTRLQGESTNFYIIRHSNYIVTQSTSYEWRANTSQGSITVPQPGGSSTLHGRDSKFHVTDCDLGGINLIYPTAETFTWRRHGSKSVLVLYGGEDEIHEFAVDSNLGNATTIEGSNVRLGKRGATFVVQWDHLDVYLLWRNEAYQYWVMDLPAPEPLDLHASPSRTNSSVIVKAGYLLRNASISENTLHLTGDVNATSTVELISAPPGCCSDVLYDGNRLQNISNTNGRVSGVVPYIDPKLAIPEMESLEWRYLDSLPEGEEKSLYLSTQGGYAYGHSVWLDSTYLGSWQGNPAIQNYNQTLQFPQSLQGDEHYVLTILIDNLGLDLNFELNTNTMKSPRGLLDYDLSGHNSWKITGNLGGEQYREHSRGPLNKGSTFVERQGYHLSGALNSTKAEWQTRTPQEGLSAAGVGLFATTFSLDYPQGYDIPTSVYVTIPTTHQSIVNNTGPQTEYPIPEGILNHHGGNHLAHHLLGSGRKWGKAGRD

[8] = Inhibition of alpha-mannosidase from jack bean at pH 5; parameters: species or system Canavalia ensiformis
MCF7 = test: Cytotoxicity against human MCF7 cells after 72 hrs by colorimetric assay; assay type: functional, cell-based; method in brief: as §3
PC-3 = test: Cytotoxicity against human PC3 cells after 72 hrs by colorimetric assay; assay type: functional, cell-based; method in brief: as §3
U-266 = test: Cytotoxicity against human U266 cells after 72 hrs by colorimetric assay; assay type: functional, cell-based; method in brief: as §3
Canavalia ensiformis [9] = test: Inhibition of beta-N-acetylglucosaminidase from jack bean at pH 5; parameters: concentration or dose not given beside the values; settings: concentration not given here
Jurkat [10] = test: Cytotoxicity against human Jurkat cells after 72 hrs by colorimetric assay; assay type: functional, cell-based
[11] = Cytotoxicity against human U87 cells after 72 hrs by colorimetric assay; assay type: functional, cell-based, U-87MG ATCC; method in brief: as §3
Oryza sativa = test: Inhibition of alpha-glucosidase from rice at 1 mM at pH 4; method in brief: as §2
Jurkat [12] = test: Cytotoxicity in human Jurkat cells overexpressing Bcl2 assessed as cell death at 40 uM after 72 hrs by propidium iodide-staining based flow cytometry; assay type: functional; method in brief: as §1
[13] = Homo sapiens, BT-474, 72 h, read-out: IC50
[14] = Homo sapiens, MDA-MB-231, 72 h, read-out: IC50
[15] = Homo sapiens, A549, 72 h, read-out: IC50
[16] = Homo sapiens, SK-BR-3, 72 h, read-out: IC50
[17] = Homo sapiens, MCF7, 72 h, read-out: IC50
[18] = Homo sapiens, PC-3, 72 h, read-out: IC50
[19] = Homo sapiens, U-266, 72 h, read-out: IC50
[20] = Homo sapiens, Jurkat, 72 h, read-out: IC50
[21] = Homo sapiens, U-87 MG, 72 h, read-out: IC50

Structure (SMILES)	inhibition (Aspergillus niger)	inhibition [2]	inhibition (Prunus dulcis)	inhibition (Helix pomatia)	inhibition (Canavalia ensiformis [3])	inhibition [4]	inhibition [5]	inhibition (Bos taurus)	inhibition [6]	inhibition (Saccharomyces cerevisiae)	inhibition [7]	IC50 [8]	Ki [8]	inhibition (Canavalia ensiformis [9])	inhibition (Oryza sativa)	IC50 (BT-474; [13])	IC50 (MDA-MB-231; [14])	IC50 (A549; [15])	IC50 (SK-BR-3; [16])	IC50 (MCF7; [17])	other results
COc1cccc2c1C(=O)c1c(O)c3c(c(O)c1C2=O)C[C@@](O)(C(=O)CO)C[C@@H]3O[C@H]1C[C@H](N)[C@H](O)[C@H](C)O1	–	–	–	–	–	–	–	–	–	–	–	–	–	–	–	–	–	–	–	–	Activity (Jurkat [1]): inactive
OC[C@H](NC[C@H]1NC[C@H](O)[C@@H]1O)c1ccc(-c2ccccc2)cc1	50%	< 10%	20%	< 10%	99%	< 10%	< 10%	< 10%	< 10%	24%	< 10%	1.4 µM	0.9 µM	< 10%	< 10%	> 200 µM	> 200 µM	> 200 µM	> 200 µM	> 200 µM	IC50 (PC-3; [18]): > 200 µM; IC50 (U-266; [19]): > 200 µM; IC50 (Jurkat [10]; [20]): > 200 µM; IC50 [11, 21]: > 200 µM
COc1cc([C@@H]2c3cc4c(cc3[C@@H](O[C@@H]3O[C@@H]5CO[C@@H](C)O[C@H]5[C@H](O)[C@H]3O)[C@H]3COC(=O)[C@H]23)OCO4)cc(OC)c1O	–	–	–	–	–	–	–	–	–	–	–	–	–	–	–	–	–	–	–	–	Activity (Jurkat [12]): inactive

Second part, led by results:

inhibition (Aspergillus niger)	inhibition [2]	inhibition (Prunus dulcis)	inhibition (Helix pomatia)	inhibition (Canavalia ensiformis [3])	inhibition [4]	inhibition [5]	inhibition (Bos taurus)	inhibition [6]	inhibition (Saccharomyces cerevisiae)	inhibition [7]	IC50 [8]	Ki [8]	inhibition (Canavalia ensiformis [9])	inhibition (Oryza sativa)	Structure (SMILES)	IC50 (BT-474; [13])	IC50 (MDA-MB-231; [14])	IC50 (A549; [15])	IC50 (SK-BR-3; [16])	IC50 (MCF7; [17])	other results
28%	< 10%	62%	< 10%	98%	< 10%	< 10%	< 10%	< 10%	41%	< 10%	0.8 µM	0.5 µM	< 10%	< 10%	COc1ccc([C@H](CO)NC[C@H]2NC[C@H](O)[C@@H]2O)cc1	> 200 µM	> 200 µM	> 200 µM	> 200 µM	> 200 µM	IC50 (PC-3; [18]): > 200 µM; IC50 (U-266; [19]): > 200 µM; IC50 (Jurkat [10]; [20]): > 200 µM; IC50 [11, 21]: > 200 µM
50%	< 10%	36%	< 10%	97%	< 10%	< 10%	< 10%	< 10%	< 10%	< 10%	1.1 µM	0.8 µM	< 10%	< 10%	OC[C@H](NC[C@H]1NC[C@H](O)[C@@H]1O)c1ccc(-c2ccsc2)cc1	–	–	–	–	–	IC50 (BT-474; bt-474): Not Active; IC50 (MDA-MB-231; mda-mb-231): Not Active; IC50 (A549; a549): Not Active; IC50 (SK-BR-3; sk-br-3): Not Active; IC50 (MCF7; mcf7): Not Active; IC50 (PC-3; pc-3): Not Active; IC50 (U-266; u-266): Not Active; IC50 (Jurkat [10]; jurkat): Not Active; IC50 ([11]; u-87mg atcc): Not Active
28%	< 10%	72%	< 10%	99%	< 10%	< 10%	< 10%	< 10%	41%	< 10%	0.9 µM	0.5 µM	< 10%	< 10%	C=CCOc1ccc([C@H](CO)NC[C@H]2NC[C@H](O)[C@@H]2O)cc1	> 200 µM	> 200 µM	> 200 µM	> 200 µM	> 200 µM	IC50 (PC-3; [18]): > 200 µM; IC50 (U-266; [19]): > 200 µM; IC50 (Jurkat [10]; [20]): > 200 µM; IC50 [11, 21]: > 200 µM
45%	< 10%	40%	< 10%	99%	< 10%	< 10%	< 10%	< 10%	45%	< 10%	1.4 µM	0.6 µM	< 10%	< 10%	OC[C@H](NC[C@H]1NC[C@H](O)[C@@H]1O)c1ccc(OCc2ccccc2)cc1	–	–	–	–	–	IC50 (BT-474; bt-474): Not Active; IC50 (MDA-MB-231; mda-mb-231): Not Active; IC50 (A549; a549): Not Active; IC50 (SK-BR-3; sk-br-3): Not Active; IC50 (MCF7; mcf7): Not Active; IC50 (PC-3; pc-3): Not Active; IC50 (U-266; u-266): Not Active; IC50 (Jurkat [10]; jurkat): Not Active; IC50 ([11]; u-87mg atcc): Not Active
